Most compounds without a hit are left out; they make up all but 4.4% or so of the library.
HTR2A ag = mouse HTR2A agonism via beta-arrestin recruitment. AID 624169. CHO-K1 mHTR2A beta-arrestin complementation, luminescence; percent of 30 µM serotonin response. hit rate 0.66% among 360,000. activation, % at 7.6 µM. P35363;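 active means activation above a run cutoff, the mean activation of all tested compounds plus 3 SD, cut at about 14% in these data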;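 further: 0% = plate median of compound wells and 100% = 30 µM serotonin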
Target sequence (P35363 whole entry, looked up): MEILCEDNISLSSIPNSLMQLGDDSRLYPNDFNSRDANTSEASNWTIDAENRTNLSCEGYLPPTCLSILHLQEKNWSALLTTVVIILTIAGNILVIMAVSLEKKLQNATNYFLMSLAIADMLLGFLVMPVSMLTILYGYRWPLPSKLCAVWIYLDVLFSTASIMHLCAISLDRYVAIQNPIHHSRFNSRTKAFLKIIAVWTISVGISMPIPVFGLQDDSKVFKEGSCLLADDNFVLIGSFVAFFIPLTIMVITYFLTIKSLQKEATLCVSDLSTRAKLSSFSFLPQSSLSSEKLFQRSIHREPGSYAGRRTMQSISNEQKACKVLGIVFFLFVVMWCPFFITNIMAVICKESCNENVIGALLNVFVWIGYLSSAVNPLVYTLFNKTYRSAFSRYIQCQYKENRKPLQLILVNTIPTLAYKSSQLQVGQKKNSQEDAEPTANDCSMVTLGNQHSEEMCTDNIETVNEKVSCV
AHR act = activators of human aryl hydrocarbon receptor; hit rate 2.5% among 320,000; activation, % at 5 µM; AHR-responsive luciferase reporter cells, luminescence; AID 2796; in the data active means activation above about 47%;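 further: 0% = vehicle wells and 100% = reference agonist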
AI-2 QS mod = Vibrio harveyi AI-2 quorum sensing modulation | activity change, % at 7.5 µM | Vibrio harveyi JMH597 AI-2 luminescence/OD600 ratio, 9 h; active compounds read low; strain lacks LuxN and CqsS sensors; 0 = neutral-control median | hit rate 0.4% among 300,000; in the data active means activity change below about -75%, passing the limit was not always enough;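 further: luminescence divided by OD600 gain over 9 h not by final OD600 alone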
MsrA act = bovine methionine sulfoxide reductase A activation; purified bovine MsrA, absorbance read-out; activation, % at 10.6 µM; AID 602163; hit rate 0.3% among 360,000; in the data active means activation above about 7.5%;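 further: 0% = vehicle and 100% = reference activator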
Tb MetRS inh = blocks T. brucei methionyl-tRNA synthetase activity | purified T. brucei MetRS, ATP depletion, Kinase-Glo luminescence | inhibition, % at 11.9 µM | hit rate 0.4% among 360,000 | AID 624268;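 active means inhibition above a per-plate cutoff of the control wells' mean inhibition plus 3 SD, cut at about 5.5% in these data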;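 further: 0% = DMSO wells median and 100% = median of wells with control inhibitor compound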
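Material: parasite MetRS enzyme / Replication: singlicate, one well per compound / Signal: luminescence of leftover ATP / Schedule: 2 h aminoacylation at 25 °C after 15 min preincubation / Medium: HEPES-MgCl2-KCl buffer plus DTT, spermine, BSA, pyrophosphatase / Doses: 11.9 µM single point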
MsrA inhibitor = bovine MsrA inhibition | purified bovine MsrA, absorbance read-out | hit rate 0.75% among 360,000 | AID 651718 | inhibition, % at 15.5 µM; in the data active means inhibition above about 4.5%;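 further: 0% = vehicle wells with enzyme and 100% = reference inhibitor wells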
Tb MetRS conf = confirmation of Trypanosoma brucei MetRS inhibitors. shares compounds with Tb MetRS inh. T. brucei MetRS enzyme, luminescence (ATP depletion). inhibition, % at 11.9 µM. hit rate 93% among 1,400. AID 624412; in the data active means inhibition above about 7%
Jurkat cytotox = counter-screen for T. brucei MetRS inhibitors: Jurkat cell cytotoxicity. shares compounds with Tb MetRS inh. Jurkat cells viability, ATP luminescence. inhibition, % at 8.3 µM. hit rate 12% among 1,400. AID 624413; in the data active means inhibition above about 15%;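 further: 0% = vehicle and 100% = reference inhibitor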
TbMetRS FP orth = inhibits T. brucei methionyl tRNA synthetase in orthogonal FP test; shares compounds with Tb MetRS inh; purified T. brucei MetRS, fluorescence polarization; inhibition, % at 11.9 µM; hit rate 44% among 1,400; AID 651607; in the data active means inhibition above about 17%;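 further: 0% = vehicle wells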
An asterisk follows results filed as active; · = no result given.

SMILES | HTR2A ag | AHR act | AI-2 QS mod | MsrA act | Tb MetRS inh | MsrA inhibitor | Tb MetRS conf | Jurkat cytotox | TbMetRS FP orth
CN1CCN(C(CNC(=O)Nc2ccc(Cl)cc2)c2ccc(F)cc2)CC1 (centres undefined) | -6.3 | 0.3 | -1.6 | 0.1 | 28.0* | 0.8 | 52.2* | 8.8 | 28.5*
COc1ccc(NC(=O)COc2cccc(-n3cnnn3)c2)cc1 | -0.3 | 2.2 | 20.3 | -12.5 | 10.0* | -1.3 | 19.9* | -0.7 | 13.1
S=C(NCCSCc1ccc(Cl)cc1)Nc1ccccc1 | -7.4 | -0.8 | 5.6 | -5.0 | 30.1* | 0.1 | 50.9* | 5.4 | 49.5*
CC(C)(C)c1ccc(C(=O)NC(=O)CSc2n[nH]c(N)n2)cc1 | 5.2 | 6.6 | · | -13.9 | -0.6 | -0.4 | · | · | ·
Cc1csc(CNc2ncnc3ccc(-c4ccccc4Cl)cc23)c1 | -8.1 | 5.8 | · | 7.1 | 6.0* | 0.3 | 24.6* | 3.7 | 20.5*
O=C1CC(N(CCc2ccccc2)C(=S)Nc2ccccc2)C(=O)N1c1ccccc1 (centres undefined) | -2.7 | 6.4 | -3.4 | -1.7 | 30.9* | 0.2 | 38.2* | 2.5 | 22.9*
C=CC[C@]1(c2ccccc2)C(=O)N2C[C@H]3CON(C)[C@H]3C[C@H]2c2ccccc21 | · | · | · | · | · | -0.7 | · | · | ·
Cc1cc(SCC(=O)O)nc2ccccc12 | 0.2 | 0.6 | 22.2 | -5.0 | -0.4 | 1.7 | · | · | ·
O=C(C[C@H]1CC[C@@H]2[C@H](COC[C@H](O)CN2Cc2cccc(F)c2)O1)NCc1cccc(F)c1 | 2.8 | · | · | · | -0.6 | -0.1 | · | · | ·
O=C(CCC(=O)Nc1ccc(Cl)cc1Cl)NNC(=O)Nc1ccccc1 | -1.3 | 0.6 | -1.3 | -7.5 | 12.7* | -0.9 | 26.0* | -0.2 | 6.4
O=C(CCSc1ccc(Br)cc1)Nc1cccnc1 | -7.5 | 3.0 | 6.3 | -1.4 | 6.4* | -0.5 | 10.8* | -3.0 | 4.4
CN(c1ccc(OCC(=O)OCC(=O)Nc2ccc([N+](=O)[O-])cc2)cc1)S(=O)(=O)c1cccs1 | -9.5 | · | · | -5.6 | -0.2 | 0.9 | · | · | ·
Nc1ccccc1C(=O)NC(=O)Nc1ccc(Oc2ncc(Br)cn2)c(Cl)c1 | 6.0 | · | · | -2.4 | -0.4 | -0.2 | · | · | ·
Cc1cc(F)ccc1-c1cc(C(=O)NC2CCCCC2)[nH]n1 | 5.1 | · | · | -3.5 | -0.2 | -0.3 | · | · | ·
COCCNC(=S)N1C[C@H]2CON(C)[C@H]2C[C@H]1c1ccccc1Br | · | · | · | · | · | -0.5 | · | · | ·
S=C(Nc1ccccc1)Nc1nc2ccccc2n1CCOc1ccccc1 | -15.2 | 19.3 | 25.8 | -1.1 | 18.2* | 2.9 | 4.9 | -0.3 | 3.0
CCC(C(=O)N1CCC(N2CCCCC2)CC1)n1nc(C)c2sc3ccccc3c2c1=O (centres undefined) | -0.4 | 1.5 | 5.2 | -2.1 | -0.6 | -0.1 | · | · | ·
CC(=O)c1cccc(-c2ccnc3c2CC(C(=O)Nc2ccc(Cl)cc2)O3)c1 (centres undefined) | 1.8 | · | · | 0.0 | 18.7* | 0.6 | 45.6* | 21.1* | 21.8*
COC(=O)C[C@@H]1C=C[C@H](NS(=O)(=O)c2cccc(F)c2)[C@@H](CO)O1 | 7.7 | · | · | · | -0.3 | -0.6 | · | · | ·
Brc1ccc(CN2CCN(Cc3c[nH]c4ccccc34)CC2)cc1 | -8.9 | 17.4 | 9.5 | -1.7 | 11.0* | -0.6 | 41.9* | 13.3 | 17.5*
c1ccc2c3c([nH]c2c1)-c1[nH]ncc1CC3 | -0.5 | 29.2 | 11.0 | -3.2 | 16.1* | -1.1 | 19.3* | 2.5 | 22.0*
C/C(CC(=O)Nc1ccc(Cl)c(C(F)(F)F)c1)=N\NC(=O)c1ccccc1O | 0.3 | 35.3 | 36.2 | -5.5 | 16.0* | 0.7 | 92.7* | 28.5* | 91.2*
COc1ccccc1C(=O)NCCC(=O)Nc1ncccc1O | 0.8 | -1.7 | 12.5 | -1.8 | -0.3 | 0.7 | · | · | ·
CCN(CC)S(=O)(=O)c1ccc2nnn(O)c2c1 | 3.0 | 7.5 | 17.2 | -6.8 | -0.9 | -0.8 | · | · | ·
NC(N)=NN=Cc1ccnc2ccccc12 | -6.0 | · | · | -5.3 | -1.1 | 2.0 | · | · | ·
SMILES | HTR2A ag | AHR act | AI-2 QS mod | MsrA act | Tb MetRS inh | MsrA inhibitor | Tb MetRS conf | Jurkat cytotox | TbMetRS FP orth
O=C(NCc1cc(Cl)cc(Cl)c1)c1ccc2sc([C@@H]3O[C@H](CO)[C@H](O)[C@H](O)[C@H]3O)nc2c1 | -3.5 | · | · | -0.1 | 17.7* | 0.2 | 51.0* | -3.2 | 27.0*
O=S(=O)(NCCc1c[nH]c2ccccc12)c1ccc(F)cc1 | 4.8 | · | · | -1.3 | -0.5 | -1.8 | · | · | ·
C=CCc1cccc(CNc2nc3ccccc3n2CCC)c1O | -2.8 | -1.2 | 12.6 | -2.4 | 18.5* | 0.5 | 31.2* | 5.3 | 18.0*
C(=N\Nc1nncc2ccccc12)/c1ccccc1 | -0.7 | 23.2 | 16.5 | -3.6 | 0.9 | 1.0 | · | · | ·
O=C(Nc1ccccc1)Nc1ncc([N+](=O)[O-])s1 | 2.6 | · | -85.6* | 0.4 | 6.4* | 0.2 | 10.4* | 63.3* | -3.1
O=C(NCc1cc(Cl)cc(Cl)c1)c1csc([C@@H]2O[C@H](CO)[C@H](O)[C@H](O)[C@H]2O)n1 | -0.2 | · | · | -2.1 | 8.7* | 1.6 | 31.0* | -8.2 | 6.8
Cc1ccc(S(=O)(=O)N2CCN(C(=O)CN3C(=O)c4ccc([N+](=O)[O-])cc4C3=O)CC2)cc1C | 12.1 | 1.1 | · | -4.5 | -0.4 | -0.2 | · | · | ·
Cc1ccc(-n2c(=S)[nH]c3c(oc4ccccc43)c2=O)cc1C | -1.4 | 13.7 | 11.8 | 5.5 | 0.0 | 0.4 | · | · | ·
COc1ccc2c(c1)-c1c(sn(-c3ccc(OC)c(OC)c3)c1=S)C(C)(C)N2 | -4.6 | 15.3 | 19.4 | -3.9 | -0.3 | -1.4 | · | · | ·
Cc1cc(N/C(=C\C(=O)c2ccccc2)c2ccccc2)ccc1Br | · | · | · | · | · | 0.2 | · | · | ·
O=C(Nc1cccc(S(=O)(=O)N2CCOCC2)c1)c1ccc(Cl)c([N+](=O)[O-])c1 | -1.2 | 11.9 | 6.2 | -0.5 | 7.7* | 0.3 | 18.8* | 21.4* | 15.3
O=C(O)c1cccc(Cn2c(Cl)c(/C=N/NC(=O)c3cccc(O)c3)sc2=O)c1 | -3.1 | 2.8 | 30.2 | -10.9 | 0.2 | 4.3 | · | · | ·
O=C(CSCc1ccc([N+](=O)[O-])cc1)N/N=C/c1cccnc1 | 0.8 | 3.1 | 12.9 | -3.0 | 9.2* | 0.3 | 34.0* | -3.5 | 9.9
CC(C)(CO)NC(=O)CCCOc1ccc(Cl)cc1Cl | -0.5 | 0.9 | 18.3 | -4.1 | 10.9* | 0.7 | 13.2* | 4.2 | 6.8
COc1cccc(NC(=O)CSc2nc3ncc(Br)cc3[nH]2)c1 | -0.5 | 16.8 | -69.2 | -4.8 | 69.6* | -1.3 | 84.7* | 6.4 | 60.4*

Screening results from PubChem.
